Measured values pooled from the literature.
Organism: Klebsiella pneumoniae
Observed: microbial growth

CC1=NN(CNC(=O)c2ccccn2)C(=O)C1=NNn1c(-c2ccccc2)nc2ccccc2c1=O  MIC (broth dilution; 24 h): 52 µM
CCCCCC/C=C\CCCCCCCCCc1cc(O)cc(O)c1  MIC (broth dilution; ATCC10031): > 64 µg/mL
O=C1NN=C(N=Cc2ccc(O)cc2O)C1=NNn1c(-c2ccccc2)nc2ccccc2c1=O  MIC (broth dilution; 24 h): 53.5 µM
C[C@H]1[C@H](NC(=O)/C(=N\OC(C)(C)C(=O)O)c2csc(N)n2)C(=O)N1S(=O)(=O)O  MIC (broth dilution; ATCC700603): 0.63 µM
O=C(Nc1ccc2c(c1)OC(F)(F)O2)Nc1ccc(Cl)c(C(F)(F)F)c1  MIC (DSM30104): > 100 µM
CN(C)c1ccc(-c2ccc3cc4c(c(O)c3c2)C(=O)C2=C(O)[C@]3(O)C(=O)C(C(N)=O)=C(O)[C@@H](N(C)C)[C@@H]3C[C@@H]2C4)cc1  MIC (broth dilution; ATCC13883): 32 µg/mL
C/C(=C\C(=O)OCCCCCCCCC(=O)O)C[C@@H]1OC[C@H](C[C@@H]2O[C@H]2[C@@H](C)[C@H](C)O)[C@@H](O)[C@H]1O  MIC (broth dilution; ATCC700603): 160 µM
O=C(Nc1ccc(S(=O)(=O)c2nccs2)cc1)c1cc(N=Nc2nccs2)ccc1O  MIC (broth dilution): 100 µg/mL
Cc1c(CN(C)C(=O)/C=C/c2cnc3c(c2)CC(CCN)C(=O)N3)oc2ccccc12.Cl (stereo not drawn)  MIC (broth dilution; BAA1705): 16 µg/mL
CCCCCCC#Cc1cncc(-c2nnc(SCc3ccc([N+](=O)[O-])o3)n2C2CC2)c1  MIC: ≥ 20 µg/mL
CC(C)Oc1c(NC(=O)c2ccc(NC(=O)c3ccc(NC(=O)[C@H](CC(N)=O)NC(=O)c4ccc(NC(=O)c5ccc(C#N)cn5)cc4)cc3)c(OC(C)C)c2O)ccc(C(=O)O)c1O  MIC (DSM30104): 4 µg/mL
CN(Cc1ccc2cc3c(c(O)c2c1)C(=O)C1=C(O)[C@]2(O)C(=O)C(C(N)=O)=C(O)[C@@H](N(C)C)[C@@H]2C[C@@H]1C3)c1ccccc1  MIC (broth dilution; ATCC13883): 32 µg/mL
CO/N=C(\C(=O)N[C@@H]1C(=O)N2C(C(=O)[O-])=C(C[N+]3(C)CCCC3)CS[C@H]12)c1csc(N)n1  MIC (broth dilution; ATCC700603): 1.3 µM
NC1CCCCc2c1[nH]c1ccc(Cl)c(Cl)c21 (stereo not drawn)  MIC (broth dilution; ATCC10031): 8 µg/mL
CC(=O)NC[C@H]1CN(c2ccc(N3CCOCC3)c(F)c2)C(=O)O1  MIC (broth dilution; ATCC700603): 1280 µM
CC1=NN(CNC(=O)c2ccccc2)C(=O)C1=NNn1c(-c2ccccc2)nc2ccccc2c1=O  MIC (broth dilution; 24 h): 51.9 µM
CCC[C@@H]1C[C@@H](C(=O)N[C@@H]([C@H]2O[C@H](SC)[C@H](O)[C@@H](O)[C@H]2O)[C@H](C)Cl)N(C)C1  MIC (broth dilution; ATCC700603): 640 µM
NC[C@@H]1O[C@H](O[C@H]2[C@@H](O)[C@H](O[C@@H]3[C@@H](O)[C@H](N)C[C@H](N)[C@H]3O[C@H]3O[C@H](CO)[C@@H](O)[C@H](O)[C@H]3N)O[C@@H]2CO)[C@H](N)[C@@H](O)[C@@H]1O  MIC: 1 µg/mL
